Data from ChEMBL document CHEMBL1131579, “Nitroaromatic amino acids as inhibitors of neuronal nitric oxide synthase” (J Med Chem, 1998).

Legend:
[1] = target: T1, Nitric oxide synthase, inducible (Mus musculus, UniProt P29477); experiment: Inhibition of radiolabeled arginine conversion to citrulline by isomeric form of Inducible nitric oxide synthase from mouse RAW 264.7 cells; assay type: cell-based
T1 sequence (P29477 whole entry): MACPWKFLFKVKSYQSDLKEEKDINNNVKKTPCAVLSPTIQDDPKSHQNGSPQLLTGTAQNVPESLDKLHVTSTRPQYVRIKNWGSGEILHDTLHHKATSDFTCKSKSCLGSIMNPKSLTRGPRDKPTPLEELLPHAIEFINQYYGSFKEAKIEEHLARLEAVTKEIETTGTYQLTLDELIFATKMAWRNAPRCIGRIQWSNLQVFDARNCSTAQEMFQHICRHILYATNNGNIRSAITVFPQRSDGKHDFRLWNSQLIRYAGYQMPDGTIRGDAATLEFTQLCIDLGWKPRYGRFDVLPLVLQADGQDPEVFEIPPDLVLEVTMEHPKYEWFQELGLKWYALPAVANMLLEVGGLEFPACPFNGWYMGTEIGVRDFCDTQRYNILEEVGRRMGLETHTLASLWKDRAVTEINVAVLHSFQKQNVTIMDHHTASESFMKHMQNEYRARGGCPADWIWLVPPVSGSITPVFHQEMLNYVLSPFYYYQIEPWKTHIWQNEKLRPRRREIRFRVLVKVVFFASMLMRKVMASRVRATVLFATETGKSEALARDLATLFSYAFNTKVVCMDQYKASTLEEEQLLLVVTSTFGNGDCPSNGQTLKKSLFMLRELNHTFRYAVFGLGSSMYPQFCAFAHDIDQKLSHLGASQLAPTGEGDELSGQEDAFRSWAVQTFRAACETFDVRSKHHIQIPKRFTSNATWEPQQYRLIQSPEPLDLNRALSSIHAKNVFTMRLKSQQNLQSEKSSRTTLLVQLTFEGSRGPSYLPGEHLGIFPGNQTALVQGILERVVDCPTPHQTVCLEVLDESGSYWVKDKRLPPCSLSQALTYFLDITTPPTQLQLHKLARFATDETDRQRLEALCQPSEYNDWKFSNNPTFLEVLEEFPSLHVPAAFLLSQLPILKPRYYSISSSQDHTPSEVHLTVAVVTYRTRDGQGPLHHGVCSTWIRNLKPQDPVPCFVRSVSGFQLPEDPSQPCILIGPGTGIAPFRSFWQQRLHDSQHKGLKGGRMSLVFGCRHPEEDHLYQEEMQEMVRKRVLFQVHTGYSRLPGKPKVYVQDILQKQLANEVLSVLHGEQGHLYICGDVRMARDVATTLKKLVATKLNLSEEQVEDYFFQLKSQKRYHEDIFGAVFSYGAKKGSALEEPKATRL
Outline: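 Incubated 20 min at ambient temperature with 10 μM [3H]arginine, 1 mM NADPH, no Ca2+, and varying inhibitor. Stopped with EGTA/EDTA buffer, pH 5.5; [3H]citrulline separated on Dowex cation exchanger and counted by scintillation. IC50.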

[2] = target: T2, Nitric oxide synthase 1 (Rattus norvegicus, UniProt P29476); experiment: Inhibitory activity against isomeric form of Neuronal nitric oxide synthase measured by citrulline assay
Outline: (§1)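 Rat brain cytosol as nNOS source. Incubated 20 min at ambient temperature with 10 μM purified L-[2,3-3H]arginine, 1 mM NADPH, 2 mM CaCl2 and varying inhibitor. Stopped with EGTA/EDTA/HEPES buffer, pH 5.5. [3H]citrulline separated on Dowex 50WX-8 (Na+) and counted by liquid scintillation. IC50 reported.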

[3] = target: T3, Nitric oxide synthase 3 (Bos taurus, UniProt P29473); experiment: Inhibitory activity of conversion of radiolabeled arginine to citrulline by isomeric form of nitric oxide synthase Endothelial nitric oxide synthase from cultured bovine aortic endothelial cells; assay type: cell-based, Endothelial cell
T3 sequence (P29473 whole entry): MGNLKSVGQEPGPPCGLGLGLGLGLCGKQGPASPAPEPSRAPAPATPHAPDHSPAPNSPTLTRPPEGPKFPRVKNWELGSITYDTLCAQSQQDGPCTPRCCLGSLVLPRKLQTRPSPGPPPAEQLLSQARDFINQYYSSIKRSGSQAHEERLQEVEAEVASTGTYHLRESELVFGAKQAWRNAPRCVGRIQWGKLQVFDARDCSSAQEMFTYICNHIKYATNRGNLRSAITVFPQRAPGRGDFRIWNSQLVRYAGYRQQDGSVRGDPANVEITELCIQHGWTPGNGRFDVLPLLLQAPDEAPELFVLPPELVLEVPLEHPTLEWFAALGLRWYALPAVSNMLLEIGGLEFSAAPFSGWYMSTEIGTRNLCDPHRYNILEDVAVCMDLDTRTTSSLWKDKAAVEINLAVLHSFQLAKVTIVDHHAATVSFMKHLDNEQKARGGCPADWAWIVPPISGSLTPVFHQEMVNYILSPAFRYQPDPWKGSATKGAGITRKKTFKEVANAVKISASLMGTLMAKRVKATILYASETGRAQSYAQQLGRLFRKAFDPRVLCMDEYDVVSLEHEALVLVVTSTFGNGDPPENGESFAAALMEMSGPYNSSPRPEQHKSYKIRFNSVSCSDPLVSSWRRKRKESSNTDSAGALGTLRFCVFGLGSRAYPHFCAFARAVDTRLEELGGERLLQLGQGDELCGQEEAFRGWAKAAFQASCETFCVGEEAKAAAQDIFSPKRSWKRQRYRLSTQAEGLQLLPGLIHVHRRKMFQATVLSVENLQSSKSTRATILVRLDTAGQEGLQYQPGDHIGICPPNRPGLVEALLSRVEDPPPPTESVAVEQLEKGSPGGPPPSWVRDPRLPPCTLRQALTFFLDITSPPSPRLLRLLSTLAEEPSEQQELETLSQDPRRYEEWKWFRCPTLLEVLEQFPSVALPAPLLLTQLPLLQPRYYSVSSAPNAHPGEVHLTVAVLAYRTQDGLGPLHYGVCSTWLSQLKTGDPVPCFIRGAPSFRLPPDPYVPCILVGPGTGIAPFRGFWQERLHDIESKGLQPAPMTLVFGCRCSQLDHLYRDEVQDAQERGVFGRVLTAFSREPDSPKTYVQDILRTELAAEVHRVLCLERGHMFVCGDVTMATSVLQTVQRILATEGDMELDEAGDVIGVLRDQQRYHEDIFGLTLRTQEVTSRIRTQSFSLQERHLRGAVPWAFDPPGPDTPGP
Outline: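 eNOS taken from the CHAPS-solubilized particulate fraction of cultured bovine aortic endothelial cells. Incubated 20 min at ambient temperature with 10 μM L-[2,3-3H]arginine, 1 mM NADPH, 2 mM CaCl2 and graded inhibitor. Stopped at pH 5.5 with EGTA/EDTA; [3H]citrulline isolated on cation-exchange column and counted by scintillation. IC50.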

[4] = species: Rattus norvegicus; experiment: Inhibitory activity against N-methyl-D-aspartate (NMDA)-induced cyclic GMP accumulation in rat cerebellar slices; assay type: functional
Outline: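 Cerebellar slices (0.3 mm, coronal and sagittal) from 8–10-day-old rats, preincubated 105 min in Krebs buffer under 95% O2/5% CO2 at 37 °C, then equilibrated 15 min. Test compound added, followed by 500 μM NMDA for 3 min. Stopped with 50 mM sodium acetate and flash-frozen in liquid nitrogen; cGMP measured by radioimmunoassay after sonication.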

[5] = species: Rattus norvegicus; experiment: Effective concentration for reversal of ACh-induced relaxation in rat thoracic aorta; assay type: functional
Outline: (§2)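 Male Sprague-Dawley rat (350–375 g) thoracic aortic rings, endothelium spared, held at 1.25 g resting tension in Krebs buffer (pH 7.4) with 5 μM indomethacin, 37 °C, 5% CO2 in O2. After 1 h equilibration: 1 μM phenylephrine precontraction, then 1 μM ACh relaxation to plateau. Cumulative inhibitor additions, each to plateau, give a concentration-response curve for reversal of the relaxation.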

[6] = species: Rattus norvegicus; experiment: E max (%) calculated for reversal of ACh-induced relaxation in rat thoracic aorta; assay type: functional
Outline: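 Male Sprague-Dawley rat (350–375 g) thoracic aortic rings, endothelium preserved, held at 1.25 g resting tension at 37 °C in Krebs buffer (pH 7.4) containing 5 μM indomethacin, gassed with 5% CO2 in O2. After 1 h equilibration, rings were precontracted with 1 μM phenylephrine and relaxed with 1 μM ACh. Inhibitor was then added cumulatively, plateau between additions, to build a reversal concentration-response curve.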

[7] = species: Rattus norvegicus; experiment: Reversal of ACh-induced relaxation in rat thoracic aorta; assay type: functional; outline: as §2
[8] = target: T2, Nitric oxide synthase 1; experiment: Inhibition of arginine to citrulline conversion by Neuronal nitric oxide synthase from rat brain; outline: as §1
[9] = species: Rattus norvegicus; experiment: Percent reversal of ACh-induced relaxation at 100 uM in rat thoracic aorta; assay type: functional

T2 sequence (P29476 whole entry): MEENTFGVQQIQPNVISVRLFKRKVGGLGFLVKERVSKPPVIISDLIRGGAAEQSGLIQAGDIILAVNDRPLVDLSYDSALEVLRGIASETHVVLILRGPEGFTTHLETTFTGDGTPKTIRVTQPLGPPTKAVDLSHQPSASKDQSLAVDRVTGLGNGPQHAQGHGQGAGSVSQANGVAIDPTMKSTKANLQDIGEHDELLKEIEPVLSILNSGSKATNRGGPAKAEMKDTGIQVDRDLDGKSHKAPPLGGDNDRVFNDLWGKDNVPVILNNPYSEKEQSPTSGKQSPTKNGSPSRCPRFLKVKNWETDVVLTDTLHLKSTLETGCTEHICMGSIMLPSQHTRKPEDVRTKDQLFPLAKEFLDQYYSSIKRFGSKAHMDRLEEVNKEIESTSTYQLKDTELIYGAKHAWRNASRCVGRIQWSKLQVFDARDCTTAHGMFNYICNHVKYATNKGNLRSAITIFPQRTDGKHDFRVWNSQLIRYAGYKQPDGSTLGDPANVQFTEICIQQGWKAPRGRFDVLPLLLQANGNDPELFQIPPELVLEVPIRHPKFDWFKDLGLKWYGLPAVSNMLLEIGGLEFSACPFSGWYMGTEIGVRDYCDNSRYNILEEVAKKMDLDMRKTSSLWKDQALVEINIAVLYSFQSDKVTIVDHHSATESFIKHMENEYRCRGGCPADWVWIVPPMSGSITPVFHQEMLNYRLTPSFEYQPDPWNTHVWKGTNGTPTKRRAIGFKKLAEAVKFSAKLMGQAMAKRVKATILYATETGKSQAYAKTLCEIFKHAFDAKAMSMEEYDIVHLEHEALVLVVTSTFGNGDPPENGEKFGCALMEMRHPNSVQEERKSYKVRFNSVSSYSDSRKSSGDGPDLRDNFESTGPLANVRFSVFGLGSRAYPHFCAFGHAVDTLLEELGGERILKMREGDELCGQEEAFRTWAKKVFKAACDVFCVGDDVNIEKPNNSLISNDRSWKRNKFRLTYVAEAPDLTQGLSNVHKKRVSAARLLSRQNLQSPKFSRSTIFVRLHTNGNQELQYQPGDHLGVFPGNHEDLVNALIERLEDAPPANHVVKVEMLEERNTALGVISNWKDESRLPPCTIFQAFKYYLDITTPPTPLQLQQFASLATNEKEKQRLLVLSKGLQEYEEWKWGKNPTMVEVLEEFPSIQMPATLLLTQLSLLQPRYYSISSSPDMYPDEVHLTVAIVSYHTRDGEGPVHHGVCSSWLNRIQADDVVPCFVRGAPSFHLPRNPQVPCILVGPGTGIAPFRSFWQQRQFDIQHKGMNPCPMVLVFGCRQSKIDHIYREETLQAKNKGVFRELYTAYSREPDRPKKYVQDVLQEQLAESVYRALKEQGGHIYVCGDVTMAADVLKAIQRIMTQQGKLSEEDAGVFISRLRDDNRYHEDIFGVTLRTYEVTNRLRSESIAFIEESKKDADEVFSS

| SMILES | IC50 [1] [µM] | IC50 [2] [µM] | IC50 [3] [µM] | IC50 [8] [µM] | further results |
| --- | --- | --- | --- | --- | --- |
| N=C(NCCC[C@H](N)C(=O)O)N[N+](=O)[O-] [NITROARGININE] | 14 |  |  |  | IC50 [4]: 0.2 µM; EC50 [5]: 3 µM; Emax [6]: 138% |
| Cc1cccc(SCCC[C@H](N)C(=O)O)c1 | > 100 |  |  | > 100 |  |
| N[C@@H](CCCNc1ccc(C(=O)O)cc1[N+](=O)[O-])C(=O)O | > 100 | > 100 |  |  |  |
| Cc1cccc(NCCC[C@H](N)C(=O)O)c1 | > 100 |  |  | > 100 |  |
| N[C@@H](CCCNc1cc(O)ccc1[N+](=O)[O-])C(=O)O | > 100 |  |  | > 100 |  |
| Cc1ccc([N+](=O)[O-])c(N)c1 |  | 70 |  |  |  |
| N[C@@H](CCCNc1ccc([N+](=O)[O-])cc1[N+](=O)[O-])C(=O)O |  | 100 |  |  |  |
| CNC(=N)NCCC[C@H](N)C(=O)O [TILARGININE] |  |  |  |  | IC50 [4]: 3 µM; EC50 [5]: 14 µM; Emax [6]: 119% |
| N[C@@H](CCCNc1c([N+](=O)[O-])cccc1[N+](=O)[O-])C(=O)O |  | 30 | 60 |  |  |

The next lines start with results.

| IC50 [1] [µM] | IC50 [2] [µM] | IC50 [3] [µM] | IC50 [8] [µM] | SMILES | further results |
| --- | --- | --- | --- | --- | --- |
| > 100 | > 100 |  |  | Cc1ccc(NCCC[C@H](N)C(=O)O)c([N+](=O)[O-])c1 |  |
| > 100 | 100 | 100 |  | N[C@@H](CCCNc1ccccc1[N+](=O)[O-])C(=O)O |  |
| 5 |  | 40 | 3 | Cc1ccc([N+](=O)[O-])c(NCCC[C@H](N)CO)c1 | Emax [7]: 106%; EC50 [5]: 17 µM |
| > 100 | > 100 | > 100 |  | N[C@@H](CCCNc1ccc(F)cc1[N+](=O)[O-])C(=O)O |  |
| > 100 |  |  | > 100 | Cc1ccc([N+](=O)[O-])c(NCC[C@H](N)C(=O)O)c1 |  |
| > 100 | > 100 |  |  | N[C@@H](CCCNc1ccc(C(F)(F)F)cc1[N+](=O)[O-])C(=O)O |  |
| 4 |  | 9 | 5 | Cc1ccc([N+](=O)[O-])c(SCCC[C@H](N)C(=O)O)c1 | IC50 [4]: 37 µM |
| 9 |  | 20 | 2.5 | Cc1ccc([N+](=O)[O-])c(NCCCCN)c1 |  |
| 11 |  | 5 | 2.5 | Cc1ccc([N+](=O)[O-])c(NCCC[C@H](N)C(=O)O)c1 | IC50 [4]: 33 µM; Emax at 100 µM [9]: 41% |
| 80 |  | 10 | 4 | Cc1ccc([N+](=O)[O-])c(OCCC[C@H](N)C(=O)O)c1 |  |
